TPT1 inhibitor = Candida albicans TPT1 enzyme inhibitors, primary screen, biochemical, fluorescence polarization; hit rate 0.81% among 300,000; tRNA 2'-phosphotransferase TPT1 (Candida albicans SC5314); recombinant caTPT1, FP RNA substrate dephosphorylation; inhibition, % at 5 µM;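 active = inhibition above the mean of all tested compounds plus 3 SD, set per screening campaign, cut at about 24% in these data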;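 also: plate controls were DMSO alone for no effect and ferristatin control at 100 nM for full effect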
Rpn11 block = Rpn11 (PSMD14) deubiquitinase inhibitors, primary screen, biochemical, fluorescence polarization, uHTS; 26S proteasome non-ATPase regulatory subunit 14 (Homo sapiens), O00487; human 26S proteasome, Ub4-pepOG fluorescence polarization; 20S core pre-blocked with epoxomicin; inhibition, % at 20 µM; hit rate 0.59% among 360,000; AID 588493, 2011;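 active = inhibition at 20 µM, scaled to each plate's controls, above about 33%, limit read from the data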
Target sequence (O00487 whole entry, looked up): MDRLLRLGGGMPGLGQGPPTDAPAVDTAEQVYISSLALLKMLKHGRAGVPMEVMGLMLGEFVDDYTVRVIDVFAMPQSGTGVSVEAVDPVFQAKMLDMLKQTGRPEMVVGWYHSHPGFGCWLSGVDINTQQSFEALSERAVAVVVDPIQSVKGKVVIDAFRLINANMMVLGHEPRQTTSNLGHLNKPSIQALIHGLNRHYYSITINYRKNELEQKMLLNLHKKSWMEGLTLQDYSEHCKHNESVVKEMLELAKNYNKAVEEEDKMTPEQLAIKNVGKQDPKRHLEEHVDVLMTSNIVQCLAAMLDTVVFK
aDG glyco up = activators of alpha-DG glycosylation, primary screen, uHTS, Pro5-aDG cells, AlphaScreen. AID 624168, 2012. hit rate 0.22% among 360,000. activation, % at 10 µM. alpha-DG glycosylation AlphaScreen (IIH6); 0% Pro5, 100% B10-LARGE cell signal;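 active = activation of at least 8% versus controls, or a plate z-score of at least 8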;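 also: Pro5 are CHO cells carrying HIG-tagged alpha-DG that lacks glycosylation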
HNF4A DNA FP = change in binding of human HNF4A to DNA, primary screen, biochemical, fluorescence polarization, FITC-DNA; Hepatocyte nuclear factor 4-alpha (Homo sapiens), P41235; hit rate 0.3% among 360,000; 1 h; activity change, % at 10 µM; AID 1224865, 2016; in the data active = activity change above about 30%, passing the limit was not always enough
CSN deneddyl inh = inhibitors of CSN-mediated cullin deneddylation, primary screen, biochemical, fluorescence polarization, uHTS; COP9 signalosome complex subunit 5 (Homo sapiens), Q92905; Purified CSN, SCF-Nedd8-OG deneddylation; inhibition, % at 12.5 µM; hit rate 0.38% among 360,000; AID 651999, 2013;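 active = pattern-corrected inhibition above about 35%, with an unprinted fluorescence ratio check between 0.5 and 1.5, limit read from the data, passing the limit was not always enough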;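 also: 0% = enzyme with substrate and 100% = substrate without enzyme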
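Test system: purified human Csn5 enzyme expressed in HEK293T cells. Amount: 0.24 nM enzyme. Reagent: SCFSkp2-Nedd8OG substrate at 10 nM final. Schedule: 90 min incubation of compound, enzyme and substrate at room temperature. Detection: fluorescence polarization. Read-out: % inhibition of substrate cleavage by Csn5.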
XiGFP reactiv = activators of inactive X chromosome reactivation, primary screen, imaging, XiGFP fibroblasts, GFP high-content imaging, set 2; XiGFP mouse fibroblasts, % GFP-positive cells imaging, 3 d; cells co-treated with 5-aza-dC sensitizer; scaled so ellipticine positive control = 100%; activation, % at 7.58 µM; hit rate 0.055% among 360,000; AID 743238, 2013;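 active = mean normalized replicate activation at least 10% and every replicate at or above 10%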;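 also: 0% = median of on-plate neutral control wells and 100% = ellipticine 6 µM median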
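Assay system – SV40-immortalized XiGFP fibroblast cells, line 68-5-11 · Buffer or medium – DMEM supplemented with 5-aza-dC as sensitizing agent · Dosing – one concentration, pinned · Benchmarks – positive control ellipticine, 6 µM final · Times – 3 days compound exposure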
TPT1 inh confirm = Candida albicans TPT1 inhibitors, confirmation, biochemical, fluorescence polarization, triplicate | recombinant caTPT1, RNase T1 coupled | inhibition, % at 5 µM | AID 2149, 2009 | hit rate 74% among 2,400 | shares compounds with TPT1 inhibitor;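 active = inhibition above the primary screen limit, the mean inhibition of all tested compounds plus 3 SD, cut at about 25% in these data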
RNase T1 counter = RNase T1 inhibitors, counter-screen for TPT1 inhibitor project, biochemical, fluorescence polarization. inhibition, % at 5 µM. shares compounds with TPT1 inhibitor. hit rate 83% among 2,400. RNase T1 cleavage, 1536-well;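 active = inhibition above the solvent-only control well mean plus 3 SD, limit set per screening run, cut at about 23% in these data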;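 also: plate controls were DMSO wells with enzyme for no effect and wells without RNase T1 for full effect; inhibitors block cleavage so intact labeled substrate keeps polarization high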
Target sequence (P00651 whole entry, looked up): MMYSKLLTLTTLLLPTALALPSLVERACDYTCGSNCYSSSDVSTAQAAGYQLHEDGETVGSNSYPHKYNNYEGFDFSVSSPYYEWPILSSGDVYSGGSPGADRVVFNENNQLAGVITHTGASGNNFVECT
Rpn11 inh conf = Rpn11 (PSMD14) deubiquitinase inhibitors, confirmation, biochemical, fluorescence polarization, single concentration | inhibition, % at 20 µM | shares compounds with Rpn11 block | purified human 26S proteasome, Ub4-pepOG fluorescence polarization; proteasome pretreated with epoxomicin | hit rate 29% among 1,900 | AID 602318, 2012
MMP-2 counter = MMP-2 enzyme inhibition, confirmation, counter-screen for RPN11 inhibitor project, biochemical, fluorescence, single concentration; shares compounds with Rpn11 block; recombinant MMP-2, FRET peptide cleavage fluorescence; AID 602330, 2012; inhibition, % at 20 µM; hit rate 4% among 1,900;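 also: human MMP-2 activated beforehand with APMA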
Thrombin inh = bovine thrombin protease inhibition, confirmation, counter-screen for Rpn11 inhibitor project, biochemical, fluorescence polarization, single concentration | hit rate 13% among 1,900 | bovine thrombin cleavage of Ub4-pepOG | inhibition, % at 20 µM | shares compounds with Rpn11 block;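 active = mean inhibition at least 40% at 20 µM, or signal 3 deviations below plate average, so some actives read negative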;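 also: plate controls were thrombin with DMSO for no effect and buffer wells lacking thrombin for full effect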
The depositor's hits bear a star; i = inactive; · = not tested or not shown; + = active, no number. Rows were chosen to be rich in hits. Some 1.3% of all compounds tested hit in one or more screens of this group. Rule as the data show it, unless noted: active = inhibition above about 40%; inactive = the rest.

SMILES	TPT1 inhibitor	Rpn11 block	aDG glyco up	HNF4A DNA FP	CSN deneddyl inh	XiGFP reactiv	TPT1 inh confirm	RNase T1 counter	Rpn11 inh conf	MMP-2 counter	Thrombin inh
COc1cccc(S(=O)(=O)Nc2ccc3c(c2)OC[C@H](C)N(Cc2ccccc2F)C[C@H](C)[C@H](OC)CN(C)C3=O)c1	·	·	·	·	·	0	·	·	·	·	·
COCCn1c(SCc2nc3sc(C(=O)OC)c(C)c3c(=O)[nH]2)nc2ccccc21	26*	50*	0	17	15	·	24	33*	20	-45	19
O=C(Nc1nccs1)c1ccc(-c2ccc([N+](=O)[O-])cc2)o1	37*	73*	-1	29	17	0	34*	48*	-14	-4	+
Oc1ccc(/C=N/Nc2ccnc3cc(Cl)ccc23)c(O)c1O	33*	41*	0	6	14	0	14	20	10	10	3
O=C(NN1C(=O)/C(=C\c2ccc(O)c([N+](=O)[O-])c2)SC1=S)c1ccccc1Cl	49*	52*	0	28	23	0	53*	63*	70*	11	53*
CCOC(=O)c1ccc(/C=C2/C=C(c3ccccc3)N(c3ccc(Cl)c(C(=O)O)c3)C2=O)cc1	62*	68*	0	-12	29	0	74*	80*	156*	-47	152*
COc1cc(CNCCCO)ccc1OCC(=O)NC(C)(C)C	0	-7	0	3	-3	0	·	·	·	·	·
CN1C(=O)c2cc(NC(=O)c3ccc(Cl)cc3)ccc2OC[C@@H]2O[C@H](CC(=O)NCc3cccc(F)c3)CC[C@@H]21	·	·	·	·	·	0	·	·	·	·	·
O=C(NN=Cc1ccc(O)cc1)c1ccccc1NS(=O)(=O)c1cccs1	·	3	0	3	-4	0	·	·	·	·	·
O=C(Cc1ccccn1)NCC[C@H]1CC[C@H](NS(=O)(=O)c2ccc(Cl)cc2)[C@H](CO)O1	·	·	·	·	·	0	·	·	·	·	·
O=C(C[C@H]1C=C[C@@H](NC(=O)Nc2cc(F)ccc2F)[C@H](CO)O1)Nc1ccc(-c2ccccc2)cc1	·	·	·	·	·	0	·	·	·	·	·
O=C(Nc1ccccc1F)N1C[C@H]2[C@@H](c3ccccc31)[C@@H](CO)N2C(=O)C1CCOCC1	·	·	·	·	·	0	·	·	·	·	·
CNC(=O)c1sc(N2N=C3/C(=C/c4ccccc4)CCCC3C2c2ccccc2)nc1C (stereo unspecified)	28*	44*	2	18	15	·	44*	53*	22	8	0
COCCN=c1scc(-c2cc(OC)c(OC)c(OC)c2)n1/N=C/c1c(C)[nH]c2ccccc12	44*	112*	0	31	12	0	60*	71*	56*	23	27
COc1ccc(/C=C2\SC(=S)N(C(C(=O)O)c3ccccc3)C2=O)c(OC)c1 (stereo unspecified)	27*	41*	0	28	14	0	40*	53*	18	-24	21
C[N+]1=C(/C=C/Nc2ccccc2Cl)C(C)(C)c2ccccc21	-4	9	0	6	5	·	·	·	·	·	·
COc1ccc(N/C=C/C(=O)c2sc(-c3ccccc3)nc2C)cc1	71*	40*	0	23	5	·	52*	65*	17	-15	-17
CN1/C(=C/C=C(/C#N)C(N)=O)C(C)(C)c2ccccc21	87*	43*	0	36*	18	·	68*	82*	35	-35	27
Cc1ccc(S(=O)(=O)N(C)C[C@H]2Oc3ccc(NC(=O)Cc4cn(C)c5ccccc45)cc3CC(=O)N([C@H](C)CO)C[C@H]2C)cc1	·	·	·	·	·	-1	·	·	·	·	·
Cc1c(O)ccc(/C(Cc2ccc3ccccc3n2)=N\N)c1O	29*	48*	1	12	13	0	36*	47*	-4	-5	-16
C[C@]12CCC[C@H](O1)c1c(cc3c(c1O)C(=O)c1c(O)cc(O)cc1C3=O)O2	80*	52*	-1	69	38*	·	89*	99*	47*	-14	-10
COc1cccc(NC(=S)N/N=C2\CC(C)(C)Oc3ccc(O)cc32)c1	-1	2	0	-2	0	0	·	·	·	·	·
CCOc1ccc2nc(NC3=NC(c4ccc(OC)cc4)CC(=O)N3)nc(C)c2c1 (stereo unspecified)	26*	+	0	14	13	·	18	25*	44*	i	-5
COc1ccccc1C(=O)N1C[C@H]2[C@@H](c3ccccc31)[C@H](CO)N2Cc1ccc(F)cc1	·	·	·	·	·	0	·	·	·	·	·
O=C(N/N=C/c1sc(=O)n(-c2ccccc2)c1Cl)c1ccncc1	32*	57*	0	21	14	0	69*	81*	25	-26	12
CCCCCC/C(C)=C1/SC(=S)NC1=O	51*	48*	0	21	23	·	13	19	3	18	5

Screens deposited in PubChem by several laboratories.
